The subject of data set [1] is Human immunodeficiency virus 1. As to the kind of experiment: Effective concentration at which 50% of the HIV-IIIB-infected human lymphocyte-derived CEM cells protected from HIV-1 infection. The settings on record: Human immunodeficiency virus 1, CCRF-CEM.
The nature of data set [2]: Concentration which elicits cytotoxicity in 50% of uninfected human lymphocyte derived CEM cells. Type of data set: cell-based, CCRF-CEM. As to conditions: uninfected CCRF-CEM cells, read-out: TC50 (the source's name). The method in brief:
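Cytotoxicity measured in uninfected human lymphocyte-derived CEM cells by XTT protocol.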

The target of data set [3] is Human immunodeficiency virus type 1 protease (Human immunodeficiency virus 1, UniProt Q72874). The data set can be described thus: Activity of potent nonpeptidic inhibitor against protease. The method in brief:
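Incubated with 40 µM His-Lys-Ala-Arg-Val-Leu-(p-NO₂-Phe)-Glu-Ala-Nle-Ser-NH₂ in 1.0% DMSO, pH 6.2 MES buffer (DTT, NaCl, EDTA, PEG 8000) for 60 min at 37 °C, then TFA quench. Substrate and product separated by reverse-phase HPLC, read at 220 nm. % control = conversion with inhibitor / conversion without × 100; IC50 derived.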

As for `Cc1cc(SC2=C(O)OC(C)(CCc3ccc(O)cc3)CC2=O)c(C(C)(C)C)cc1NS(=O)(=O)c1ccccc1` (stereo not given), the EC50 (as a rule, the concentration at which the effect is half-maximal) in data set [1] worked out at 5.2 µM. Further, the CC50 in data set [2] is above 100 µM. In data set [3], the IC50 (as a rule, the concentration at which inhibition is half-maximal) turned out to be 0.0015 µM.

With `Cc1cc(SC2=C(O)OC(C)(CCc3ccc(O)cc3)CC2=O)c(C(C)(C)C)cc1OS(=O)(=O)c1ccc(F)cc1` (stereo not given), in data set [1], a half-maximal response (EC50) required 6.3 µM. Moreover, in data set [2], the CC50 amounted to 100 µM. The compound further yielded an IC50 in data set [3] of 0.0169 µM.

`Cc1cc(SC2=C(O)OC(CCc3ccc(N)cc3)(C(C)C)CC2=O)c(C(C)(C)C)cc1OS(=O)(=O)c1ccc(C#N)cc1` (stereo not given) registered an EC50 in data set [1] of 0.4 µM. For the same compound, in data set [2], the CC50 is 53 µM. In addition, the IC50 in data set [3] was determined as 0.0013 µM.

In data set [1], `CCNS(=O)(=O)Nc1cc(C(C)(C)C)c(SC2=C(O)OC(CCc3ccccc3)(C(C)C)CC2=O)cc1C` (stereo not given) showed a concentration for a half-maximal effect (EC50) of 1.2 µM. In addition, the CC50 in data set [2] worked out at 77 µM. Further, inhibition in data set [3] was half-maximal at 0.0033 µM (IC50).

In data set [1], `Cc1cc(SC2=C(O)OC(CCc3ccc(N)cc3)(C(C)C)CC2=O)c(C(C)(C)C)cc1OS(=O)(=O)c1cccs1` (stereo not given) gave an EC50 of 6 µM. Also, the CC50 in data set [2] is 66 µM. The IC50 in data set [3] is 0.0185 µM.

`Cc1cc(SC2=C(O)OC(CCc3ccc(O)cc3)(C(C)C)CC2=O)c(C(C)(C)C)cc1NS(=O)(=O)c1ccc(Cl)cc1` (stereo not given) yielded an EC50 in data set [1] of 1.6 µM. In data set [2], the CC50 turned out to be 66 µM. Moreover, it took 0.0053 µM to reach half-maximal inhibition in data set [3] (IC50).

`CCNS(=O)(=O)Oc1cc(C(C)(C)C)c(SC2=C(O)OC(CCc3ccc(N)cc3)(C(C)C)CC2=O)cc1C` (stereo not given) registered an EC50 in data set [1] of 0.7 µM. In data set [2], the CC50 was determined as 83 µM.

`Cc1cc(SC2=C(O)OC(CCc3ccc(N)cc3)(C(C)C)CC2=O)c(C(C)(C)C)cc1OS(=O)(=O)N(C)C` (stereo not given): in data set [1], it took 0.8 µM to reach a half-maximal effect (EC50). Besides, the CC50 in data set [2] was found to be 64 µM.

With `Cc1cc(SC2=C(O)OC(CCc3ccc(O)cc3)(C(C)C)CC2=O)c(C(C)(C)C)cc1OS(=O)(=O)N(C)C` (stereo not given), the CC50 in data set [2] was found to be 70 µM.

In the case of `Cc1cc(SC2=C(O)OC(CCc3ccccc3)(C(C)C)CC2=O)c(C(C)(C)C)cc1NS(=O)(=O)c1cccs1` (stereo not given), in data set [1], the response was half-maximal at 2.1 µM (EC50). Besides, in data set [2], the CC50 came to 61 µM. The compound also came in with an IC50 in data set [3] of 0.0036 µM.

Compound `Cc1cc(SC2=C(O)OC(CCc3ccc(O)cc3)(C(C)C)CC2=O)c(C(C)(C)C)cc1NS(C)(=O)=O` (stereo not given) showed an EC50 in data set [1] of 5.3 µM. Besides, in data set [2], the CC50 is above 100 µM. Half-maximal inhibition in data set [3] (IC50) required 0.004 µM.

The compound `Cc1cc(SC2=C(O)OC(CCc3ccccc3)(C(C)C)CC2=O)c(C(C)(C)C)cc1NS(=O)(=O)c1cccnc1` (stereo not given) came in with an EC50 in data set [1] of 1.6 µM. Besides, in data set [2], the CC50 is 76 µM. In data set [3], this compound displayed a concentration for half-maximal inhibition (IC50) of 0.0035 µM.

Turning to `Cc1cc(SC2=C(O)OC(CCc3ccccc3)(C(C)C)CC2=O)c(C(C)(C)C)cc1OS(=O)(=O)c1cccnc1` (stereo not given), a half-maximal effect in data set [1] (EC50) was put at 4.6 µM. In addition, the CC50 in data set [2] worked out at 65 µM. This compound also registered a concentration for half-maximal inhibition (IC50) in data set [3] of 0.014 µM.

For `Cc1cc(SC2=C(O)OC(C)(CCc3ccc(O)cc3)CC2=O)c(C(C)(C)C)cc1NS(=O)(=O)c1ccc(Cl)cc1` (stereo not given), it took 3.9 µM to reach a half-maximal effect in data set [1] (EC50). The CC50 in data set [2] is 71 µM. Also, in data set [3], the IC50 turned out to be 0.0035 µM.

Regarding `Cc1cc(SC2=C(O)OC(CCc3ccccc3)(C(C)C)CC2=O)c(C(C)(C)C)cc1OS(=O)(=O)Cn1ccnc1` (stereo not given), a half-maximal response in data set [1] (EC50) required 1.1 µM. In data set [2], the CC50 worked out at 66 µM. In data set [3], this compound returned an IC50 of 0.003 µM.

In data set [1], `Cc1cc(SC2=C(O)OC(CCc3ccc(O)cc3)(C(C)C)CC2=O)c(C(C)(C)C)cc1NS(=O)(=O)c1cccnc1` (stereo not given) came in with an EC50 of 5.8 µM. In addition, the CC50 in data set [2] was above 100 µM. In data set [3], this compound returned an IC50 of 0.0026 µM.

In turn, `Cc1cc(SC2=C(O)OC(CCc3ccc(O)cc3)(C(C)C)CC2=O)c(C(C)(C)C)cc1N` (stereo not given) returned a concentration for a half-maximal effect (EC50) in data set [1] of 1 µM. Further, in data set [2], the CC50 came out at 92 µM.

In data set [1], `CCNS(=O)(=O)Oc1cc(C(C)(C)C)c(SC2=C(O)OC(CCc3ccc(O)cc3)(C(C)C)CC2=O)cc1C` (stereo not given) yielded an EC50 of 1 µM. Further, the CC50 in data set [2] was above 100 µM.

On to `CC(=O)Nc1ccc(S(=O)(=O)Nc2cc(C(C)(C)C)c(SC3=C(O)OC(C)(CCc4ccc(O)cc4)CC3=O)cc2C)cc1` (stereo not given), for which a half-maximal effect in data set [1] (EC50) was put at 55 µM. Besides, the CC50 in data set [2] was above 100 µM.

(Values after ChEMBL document CHEMBL1132961 (J Med Chem, 2000).)
